Reference: ChEMBL document CHEMBL1130381, “Synthesis and evaluation of trimetoquinol derivatives: novel thromboxane A2/prostaglandin H2 antagonists with diminished beta-adrenergic agonist activity” (J Med Chem, 1997)

Experiments:
Homo sapiens [1] = species on record: Homo sapiens; test: Potency ratio of human platelet aggregation; assay type: functional
Thromboxane A2 receptor = target: T1, Thromboxane A2 receptor (Homo sapiens, UniProt P21731); test: Inhibitory concentration against radioligand [3H]SQ-29,548 (5 nM) binding to TP receptors in human platelets
T1 sequence (P21731 whole entry): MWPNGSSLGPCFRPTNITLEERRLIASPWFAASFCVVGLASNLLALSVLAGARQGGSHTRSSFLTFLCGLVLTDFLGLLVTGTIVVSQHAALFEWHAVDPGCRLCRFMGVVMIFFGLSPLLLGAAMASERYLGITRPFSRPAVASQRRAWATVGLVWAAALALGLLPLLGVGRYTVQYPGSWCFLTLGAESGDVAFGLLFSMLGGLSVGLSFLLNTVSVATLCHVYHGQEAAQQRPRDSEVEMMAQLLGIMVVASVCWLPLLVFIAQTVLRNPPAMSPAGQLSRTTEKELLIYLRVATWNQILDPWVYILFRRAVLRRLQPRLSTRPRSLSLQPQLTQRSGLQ

Homo sapiens [2] = species on record: Homo sapiens; test: Inhibitory activity against U-46,619-induced (1 uM) human platelet activation (aggregation); assay type: functional
How it was run: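 Human platelet-rich plasma from volunteers free of medication for at least 10 days, with aspirin (1 mM) to block endogenous prostaglandins. Drug and aspirin preincubated 1 min, then U46619 (0.3–1 μM, minimum concentration giving maximal aggregation) added. Turbidometric aggregation monitored for 4 min. IC50 read graphically from percent response versus log concentration plots, reported as pIC50.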

Homo sapiens [3] = species on record: Homo sapiens; test: Inhibitory activity against U-46,619-induced (1 uM) human platelet activation (Serotonin secretion); assay type: functional
How it was run: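 Aspirin (1 mM) plus drug for 1 min, then U46619 (0.3–1 μM). Supernatant counted by liquid scintillation. Percent secretion = (sample − unstimulated background cpm)/(total − background cpm) × 100. IC50 taken graphically from log concentration–response plots, given as pIC50.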

[4] = target: Beta-2 adrenergic receptor (Cavia porcellus) (UniProt Q8K4Z4)
[5] = target: Beta-1 adrenergic receptor (Cavia porcellus) (UniProt B0FL73); conditions: Cardiac atrium
Beta-1 adrenergic receptor (Cavia porcellus), sequence (B0FL73 1-467): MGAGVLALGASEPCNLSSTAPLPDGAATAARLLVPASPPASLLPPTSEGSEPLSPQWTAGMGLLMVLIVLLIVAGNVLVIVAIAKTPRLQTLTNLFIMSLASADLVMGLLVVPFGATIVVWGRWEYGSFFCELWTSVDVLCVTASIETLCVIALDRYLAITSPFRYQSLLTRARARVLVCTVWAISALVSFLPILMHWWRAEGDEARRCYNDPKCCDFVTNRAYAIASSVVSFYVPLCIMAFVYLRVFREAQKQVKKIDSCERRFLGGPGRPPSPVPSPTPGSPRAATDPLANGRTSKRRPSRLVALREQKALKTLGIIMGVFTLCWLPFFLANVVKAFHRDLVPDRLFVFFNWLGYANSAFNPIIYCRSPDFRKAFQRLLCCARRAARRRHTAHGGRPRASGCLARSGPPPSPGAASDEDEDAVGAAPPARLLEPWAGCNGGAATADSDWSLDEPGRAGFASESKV

Beta-2 adrenergic receptor (Cavia porcellus), sequence (Q8K4Z4 whole entry, looked up): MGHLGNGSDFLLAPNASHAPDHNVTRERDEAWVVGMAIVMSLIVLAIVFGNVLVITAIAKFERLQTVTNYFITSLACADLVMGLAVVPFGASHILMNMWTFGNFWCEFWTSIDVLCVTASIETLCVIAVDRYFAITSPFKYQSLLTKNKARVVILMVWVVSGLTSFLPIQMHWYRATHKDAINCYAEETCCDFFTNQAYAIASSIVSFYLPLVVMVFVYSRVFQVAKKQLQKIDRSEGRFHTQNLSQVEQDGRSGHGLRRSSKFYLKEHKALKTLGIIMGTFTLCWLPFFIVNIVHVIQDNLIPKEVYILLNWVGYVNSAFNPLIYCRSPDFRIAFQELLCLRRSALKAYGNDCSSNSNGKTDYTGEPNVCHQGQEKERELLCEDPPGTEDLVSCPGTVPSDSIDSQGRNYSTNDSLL

Row | SMILES | IC50 (Thromboxane A2 receptor) [µM] | Ki (Thromboxane A2 receptor) [µM] | IC50 (Homo sapiens [2]) [µM] | IC50 (Homo sapiens [3]) [µM] | pD2 [4] | pD2 [5] | Potency ratio (Homo sapiens [1])
1 | COc1cc(CC2NCCc3cc(O)c(O)cc32)cc(I)c1OC (configuration not stated) | – | – | – | – | – | – | 1.12
2 | COc1cc(CC2c3cc(O)c(O)cc3CCN2Cc2ccccc2)cc(OC)c1OC (configuration not stated) | – | – | – | – | – | – | 0.0331
3 | COc1cc(N=C2NCCc3cc(O)c(O)cc32)cc(OC)c1OC | 275 | 120 | – | – | – | – | –
4 | COc1cc(NC2=NCCc3cc(O)c(O)cc32)cc(OC)c1OC | – | – | 200 | 204 | 3.95 | – | 0.00575

Continued, in another order:

Row | IC50 (Thromboxane A2 receptor) [µM] | Ki (Thromboxane A2 receptor) [µM] | IC50 (Homo sapiens [2]) [µM] | IC50 (Homo sapiens [3]) [µM] | pD2 [4] | pD2 [5] | SMILES | Potency ratio (Homo sapiens [1])
5 | 25.1 | 9.55 | 44.7 | 60.3 | 7.49 | 7.26 | O=[N+]([O-])c1ccc(CC2NCCc3cc(O)c(O)cc32)cc1 (configuration not stated) | –
6 | 0.871 | 0.339 | 1.26 | 1.12 | 6.55 | 5.91 | O=[N+]([O-])c1cc(CC2NCCc3cc(O)c(O)cc32)ccc1O (configuration not stated) | –
7 | – | – | 1.15 | 1.32 | 7.26 | 7.36 | COc1cc(C[C@@H]2NCCc3cc(O)c(O)cc32)cc(OC)c1OC [TRETOQUINOL] | –
8 | 41.7 | 16.2 | 38 | 34.7 | 4.64 | 4.62 | COc1cc(CC2c3cc(O)c(O)cc3CCN2CCc2ccccc2)cc(OC)c1OC (configuration not stated) | 0.0302
9 | 89.1 | 34.7 | 129 | 145 | 6.75 | 6.21 | Nc1ccc(CC2NCCc3cc(O)c(O)cc32)cc1 (configuration not stated) | –
